Measurements: ChEMBL document CHEMBL4219255, “Targeting Transient Receptor Potential Vanilloid 1 (TRPV1) Channel Softly: The Discovery of Passerini Adducts as a Topical Treatment for Inflammatory Skin Disorders” (J Med Chem, 2018)
Activity calls are given as the source filed them. The calls are words filed in the database; no cut-off is given here.

How the values were obtained:
[1] = biological target: Transient receptor potential cation channel subfamily V member 1 (Homo sapiens, UniProt Q8NER1); experiment: Antagonist activity at TRPV1 (unknown origin) expressed in human SH-SY5Y cells assessed as inhibition of capsaicin-induced calcium influx at 1 uM after 25 mins by Fluo-4 NW dye-based fluorescence assay relative to capsaicin; type: cell-based
Transient receptor potential cation channel subfamily V member 1, sequence (Q8NER1 whole entry): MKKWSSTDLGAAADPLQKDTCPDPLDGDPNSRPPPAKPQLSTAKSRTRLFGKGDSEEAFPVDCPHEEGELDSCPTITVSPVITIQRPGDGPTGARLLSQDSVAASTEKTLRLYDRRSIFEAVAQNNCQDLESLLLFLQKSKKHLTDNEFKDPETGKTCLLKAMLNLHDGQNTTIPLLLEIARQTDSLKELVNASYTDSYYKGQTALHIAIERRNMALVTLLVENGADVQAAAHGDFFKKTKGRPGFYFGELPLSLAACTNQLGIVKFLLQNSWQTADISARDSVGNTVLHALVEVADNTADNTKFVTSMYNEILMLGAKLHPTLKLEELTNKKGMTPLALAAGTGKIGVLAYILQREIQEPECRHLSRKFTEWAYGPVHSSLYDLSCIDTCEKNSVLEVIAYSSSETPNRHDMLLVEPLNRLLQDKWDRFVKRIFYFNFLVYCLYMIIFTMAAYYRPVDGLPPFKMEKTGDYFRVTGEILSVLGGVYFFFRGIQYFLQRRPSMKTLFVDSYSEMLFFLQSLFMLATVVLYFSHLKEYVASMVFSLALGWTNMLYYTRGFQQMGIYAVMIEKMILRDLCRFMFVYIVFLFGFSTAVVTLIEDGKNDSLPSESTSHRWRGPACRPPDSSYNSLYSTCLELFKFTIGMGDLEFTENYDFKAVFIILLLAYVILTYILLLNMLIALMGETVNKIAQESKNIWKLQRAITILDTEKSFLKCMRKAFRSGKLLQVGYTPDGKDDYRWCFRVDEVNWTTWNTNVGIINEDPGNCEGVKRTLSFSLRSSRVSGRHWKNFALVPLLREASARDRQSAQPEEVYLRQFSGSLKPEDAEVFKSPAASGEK

[2] = Drug metabolism in human HaCaT cells assessed as residual substrate levels at 25 uM up to 240 mins by HPLC-UV analysis; type: ADME, cell-based; conditions: read-out: Stability
[3] = Drug metabolism in human plasma assessed as residual substrate levels at 100 uM up to 20 mins by HPLC-UV analysis; type: ADME, cell-free; conditions: read-out: Stability
[4] = Drug metabolism in human fibroblast cells assessed as residual substrate levels at 50 uM up to 120 mins by HPLC-UV analysis; type: ADME, cell-based; conditions: read-out: Stability
Liver carboxylesterase 1 = biological target: T1, Liver carboxylesterase 1 (Homo sapiens, UniProt P23141); experiment: Drug metabolism assessed as recombinant human CE1-mediated compound hydrolysis by measuring rate constant at 50 uM up to 30 mins by LC-UV analysis; type: ADME; conditions: 0.5 h
T1 sequence (P23141 whole entry): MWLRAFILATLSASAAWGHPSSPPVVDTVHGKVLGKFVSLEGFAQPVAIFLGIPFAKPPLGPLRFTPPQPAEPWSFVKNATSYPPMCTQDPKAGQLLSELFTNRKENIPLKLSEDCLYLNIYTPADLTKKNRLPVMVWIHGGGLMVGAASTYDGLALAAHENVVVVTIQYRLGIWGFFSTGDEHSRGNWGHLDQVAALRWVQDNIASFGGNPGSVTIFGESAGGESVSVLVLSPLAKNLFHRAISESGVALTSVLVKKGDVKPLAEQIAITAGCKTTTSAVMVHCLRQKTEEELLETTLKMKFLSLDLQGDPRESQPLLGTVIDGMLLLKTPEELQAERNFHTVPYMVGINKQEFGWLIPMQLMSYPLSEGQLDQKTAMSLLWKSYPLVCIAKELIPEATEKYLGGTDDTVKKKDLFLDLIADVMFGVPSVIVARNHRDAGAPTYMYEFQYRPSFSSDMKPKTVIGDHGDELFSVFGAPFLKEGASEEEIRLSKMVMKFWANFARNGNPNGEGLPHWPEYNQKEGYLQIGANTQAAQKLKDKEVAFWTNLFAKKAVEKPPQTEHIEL
In short: (§1)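 Recombinant human carboxylesterase isoforms 1 and 2 were each incubated with the test ester. Hydrolysis was followed by HPLC-UV, tracking the disappearance of the substrate over incubation time relative to the initial amount. Chromatograms were also checked for peaks of the expected hydrolysis metabolites.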

[5] = biological target: T2, Liver carboxylesterase 1 (CE1) (Homo sapiens, UniProt P23141); experiment: Drug metabolism assessed as recombinant human CE1-mediated compound hydrolysis by measuring compound half life at 50 uM up to 30 mins by LC-UV analysis; type: ADME; in short: as §1
T2 sequence (P23141 whole entry): T1 sequence (P23141 whole entry)

Cocaine esterase (CE2) = biological target: T3, Cocaine esterase (CE2) (Homo sapiens, UniProt O00748); experiment: Drug metabolism assessed as recombinant human CE2-mediated compound hydrolysis by measuring compound half life at 50 uM up to 30 mins by LC-UV analysis; type: ADME; in short: as §1
T3 sequence (O00748 whole entry): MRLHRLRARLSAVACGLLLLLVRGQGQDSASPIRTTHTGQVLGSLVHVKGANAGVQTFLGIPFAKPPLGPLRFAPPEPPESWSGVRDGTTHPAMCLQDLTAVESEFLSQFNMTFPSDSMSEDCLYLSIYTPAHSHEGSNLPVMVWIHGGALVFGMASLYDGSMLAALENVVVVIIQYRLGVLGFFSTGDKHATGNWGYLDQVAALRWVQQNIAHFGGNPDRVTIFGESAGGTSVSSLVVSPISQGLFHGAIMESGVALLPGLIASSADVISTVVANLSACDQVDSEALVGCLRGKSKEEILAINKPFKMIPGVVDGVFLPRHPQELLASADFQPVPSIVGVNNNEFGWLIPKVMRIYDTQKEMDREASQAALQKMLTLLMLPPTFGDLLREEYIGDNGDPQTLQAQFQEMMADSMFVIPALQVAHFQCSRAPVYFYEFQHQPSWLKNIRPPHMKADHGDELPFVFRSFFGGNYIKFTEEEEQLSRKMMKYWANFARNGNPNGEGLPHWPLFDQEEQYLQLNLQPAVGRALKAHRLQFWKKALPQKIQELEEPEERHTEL

Mus musculus [6] = experiment: Analgesic activity in CFA-induced thermal hyperalgesia C57BL/6 mouse model assessed as reduction in latency time required to elicit paw withdrawal in response to radiant heat applied to the plantar surface of a hind paw administered as intraplantar injection treated at 24 hrs post CFA injection measured every 30 mins up to 120 mins post dose; type: functional, organism-based
Mus musculus [7] = experiment: (§2) Analgesic activity in CFA-induced thermal hyperalgesia C57BL/6 mouse model assessed as reduction in latency time required to elicit paw withdrawal in response to radiant heat applied to the plantar surface of a hind paw at 10 to 100 ug administered as intraplantar injection treated at 24 hrs post CFA injection measured at 30 mins post dose; type: functional, organism-based
Mus musculus [8] = experiment: as §2, with “90” for “30”; type: functional, organism-based
Mus musculus [9] = experiment: Analgesic activity in CFA-induced thermal hyperalgesia C57BL/6 mouse model assessed as reduction in CFA-induced ipsilateral paw withdrawal administered intravenously treated for 24 hrs post CFA injection; type: functional, organism-based
Mus musculus [10] = experiment: Analgesic activity in CFA-induced thermal hyperalgesia C57BL/6 mouse model assessed as reduction in CFA-induced ipsilateral paw withdrawal latency at 1 mg/kg, iv treated at 24 hrs post CFA injection measured at 30 to 60 mins post dose; type: functional, organism-based
Mus musculus [11] = experiment: Analgesic activity in CFA-induced thermal hyperalgesia C57BL/6 mouse model assessed as reduction in CFA-induced ipsilateral paw withdrawal latency at 3 mg/kg, iv treated at 24 hrs post CFA injection measured at 60 to 90 mins post dose; type: functional, organism-based
Mus musculus [12] = experiment: Antipruritic activity in C57BL/6 mouse histaminergic pruritus model assessed as reduction in licking behavior at 100 ug administered as intraplantar injection pretreated for 30 mins followed by histamine addition measured 10 to 20 mins post histamine instillation; type: functional, organism-based
Mus musculus [13] = experiment: Antipruritic activity in C57BL/6 mouse non-histaminergic pruritus model assessed as reduction in chloroquine-induced licking behavior at 100 ug administered as intraplantar injection pretreated for 30 mins followed by chloroquine addition measured 10 to 20 mins post chloroquine instillation; type: functional, organism-based
Mus musculus [14] = experiment: Effect on thermal nociception of the contralateral paw in CFA-induced thermal hyperalgesia C57BL/6 mouse model at 1 to 10 mg/kg, iv treated at 24 hrs post CFA injection; type: ADME, organism-based; conditions: in vivo
Mus musculus [15] = experiment: Toxicity in C57BL/6 mouse assessed as change in body temperature at 10 mg/kg, iv after 120 mins; type: organism-based; conditions: in vivo, 2 h
[16] = Drug metabolism in human liver microsomes assessed as glucuronide metabolite formation at 50 uM in presence of UDPGA after 60 mins by LC-ESI-MS analysis; type: ADME, microsome; conditions: 1 h
[17] = Drug metabolism in human liver microsomes assessed as sulfate conjugate formation at 50 uM in presence of UDPGA after 60 mins by LC-ESI-MS analysis; type: ADME, microsome; conditions: 1 h
[18] = Drug metabolism in human liver cytosol assessed as glucuronide metabolite formation at 50 uM in presence of UDPGA after 60 mins by LC-ESI-MS analysis; type: ADME, subcellular; conditions: 1 h
[19] = Drug metabolism in human liver cytosol assessed as sulfate conjugate formation at 50 uM in presence of UDPGA after 60 mins by LC-ESI-MS analysis; type: ADME, subcellular; conditions: 1 h

inhibition [1]: 59.8%
remaining at 4 h, 25 µM [2]: 98.6%
remaining at 20 min, 100 µM [3]: 82%
remaining at 2 h, 50 µM [4]: 13.3%
K (Liver carboxylesterase 1): 0.0255 min⁻¹
half-life at 50 µM [5]: 27.2 min
half-life at 50 µM (Cocaine esterase (CE2)): 12.5 min
Drug metabolism [16]: Metabolite_Notdetected
Drug metabolism [17]: Metabolite_Notdetected
Drug metabolism [18]: Metabolite_Notdetected
Drug metabolism [19]: Metabolite_Notdetected
Compound: CCCCCCCCCCCC(=O)OCC(=O)NCc1cc(OC)c(O)cc1I
Activity (Mus musculus [6]): Dose-dependent effect
Activity (Mus musculus [7]): Active
Activity (Mus musculus [8]): Active
Activity (Mus musculus [9]): Dose-dependent effect
Activity (Mus musculus [10]): Active
Activity (Mus musculus [11]): Active
Activity (Mus musculus [12]): Active
Activity (Mus musculus [13]): Active
Activity (Mus musculus [14]): Non-Toxic
Activity (Mus musculus [15]): Non-Toxic
